Data published in ChEMBL document CHEMBL1155309, “Synthesis of 3,6-disubstituted 7H-1,2,4-triazolo[3,4-b]-1,3,4-thiadiazines as novel analgesic/anti-inflammatory compounds” (Eur J Med Chem, 2009).

How the values were obtained:
Mus musculus [1] = test: Analgesic activity in BALB/c mouse assessed as decrease in acetic acid-induced writhing at 200 mg/kg, po administered 1 hr prior to acetic acid challenge by Koster's test; type: functional
Method in brief: (§1)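 Test samples suspended in distilled water/0.5% CMC given orally; vehicle to controls. 1 h later, 3% (w/v) acetic acid i.p. (0.1 ml/10 g). Starting 5 min after injection, writhings counted for 10 min. Result expressed as % change from writhing controls. Groups of 4 mice (preliminary 100 mg/kg) or 4–5 mice (50/200 mg/kg). Two-tailed Student's t test.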

Mus musculus [2] = test: Antioxidant activity in BALB/c mouse assessed as TBARS level per gram of wet weight of tissue at 200 mg/kg, po; type: functional; parameters: unit: nmol/g
Method in brief: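 Mice dosed orally at 200 mg/kg were killed under ether 8 h after the writhing test and stomachs removed. Tissue extract supernatant obtained by centrifugation (1000×g 10 min, then 2000×g 30 min, 4 °C). Heated with TBA in boiling water for 60 min, TCA added, absorbance read at 532 nm against blank tissue. Calibrated with 1,1,3,3-tetraethoxypropane; reported as nmol TBARS/g wet tissue.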

Mus musculus [3] = test: Antiinflammatory activity in BALB/c mouse assessed as inhibition of carrageenan-induced paw edema at 100 mg/kg, po after 90 mins; type: functional; conditions: 1.5 h
Method in brief: (§2)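 Oral dosing in 0.5% CMC/water suspension, vehicle for controls. 1 h later, carrageenan (0.5 mg/25 µl saline) injected subplantar into right hind paw, 25 µl saline into left. Right–left footpad thickness measured by dial callipers every 90 min for 6 h. % inhibition = [(n − n′)/n]×100 versus control. Groups of 3 (100 mg/kg screen) or 4–5 mice.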

Mus musculus [4] = test: Antiinflammatory activity in BALB/c mouse assessed as inhibition of carrageenan-induced paw edema at 200 mg/kg, po after 360 mins; type: functional; conditions: 6 h; method in brief: as §2
Mus musculus [5] = test: Analgesic activity in BALB/c mouse assessed as decrease in acetic acid-induced writhing at 100 mg/kg, po administered 1 hr prior to acetic acid challenge by Koster's test; type: functional; method in brief: as §1
Mus musculus [6] = test: Analgesic activity in BALB/c mouse assessed as decrease in acetic acid-induced writhing at 50 mg/kg, po administered 1 hr prior to acetic acid challenge by Koster's test; type: functional; method in brief: as §1
Mus musculus [7] = test: Acute toxicity in BALB/c mouse assessed as diarrhea and depression at 50 to 200 mg/kg, po after 72 hrs; type: organism-based; parameters: dose 50-200 mg/kg, route oral; conditions: in vivo
Mus musculus [8] = test: Antiinflammatory activity in BALB/c mouse assessed as inhibition of carrageenan-induced paw edema at 100 mg/kg, po after 180 mins; conditions: 3 h
Mus musculus [9] = test: Antiinflammatory activity in BALB/c mouse assessed as inhibition of carrageenan-induced paw edema at 200 mg/kg, po after 270 mins; conditions: 4.5 h
Mus musculus [10] = test: Antiinflammatory activity in BALB/c mouse assessed as inhibition of carrageenan-induced paw edema at 100 mg/kg, po after 270 mins; type: functional; conditions: 4.5 h; method in brief: as §2
Mus musculus [11] = test: Gastrointestinal toxicity in BALB/c mouse assessed as acute ulcerogenic risk at 200 mg/kg, po; type: organism-based; parameters: dose 200 mg/kg, route oral; conditions: in vivo
Method in brief: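 Mice, fasted overnight with free water, received 200 mg/kg orally as a suspension in distilled water with 0.5% carboxymethyl cellulose, in groups of 4–5. They were first used in the acetic acid writhing test. Eight hours after that test they were killed under deep ether anaesthesia, and their stomachs were removed and scored for ulcers. Acetylsalicylic acid 200 mg/kg was the reference.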

Mus musculus [12] = test: Antiinflammatory activity in BALB/c mouse assessed as inhibition of carrageenan-induced paw edema at 100 mg/kg, po after 180 mins; type: functional; conditions: 3 h; method in brief: as §2
Mus musculus [13] = test: Antiinflammatory activity in BALB/c mouse assessed as inhibition of carrageenan-induced paw edema at 100 mg/kg, po after 360 mins; type: functional; conditions: 6 h; method in brief: as §2
Mus musculus [14] = test: Antiinflammatory activity in BALB/c mouse assessed as inhibition of carrageenan-induced paw edema at 50 mg/kg, po after 90 mins; type: functional; conditions: 1.5 h; method in brief: as §2
Mus musculus [15] = test: Antiinflammatory activity in BALB/c mouse assessed as inhibition of carrageenan-induced paw edema at 200 mg/kg, po after 90 mins; type: functional; conditions: 1.5 h; method in brief: as §2
Mus musculus [16] = test: Antiinflammatory activity in BALB/c mouse assessed as inhibition of carrageenan-induced paw edema at 200 mg/kg, po after 270 mins; type: functional; conditions: 4.5 h; method in brief: as §2

| SMILES | inhibition in vivo at 200 mg/kg (Mus musculus [1]) [%] | Activity (Mus musculus [2]) [nmol] | inhibition in vivo at 100 mg/kg (Mus musculus [3]) [%] | inhibition in vivo at 200 mg/kg (Mus musculus [4]) [%] | inhibition in vivo at 100 mg/kg (Mus musculus [5]) [%] | inhibition in vivo at 50 mg/kg (Mus musculus [6]) [%] | Activity (Mus musculus [7]) | inhibition in vivo at 100 mg/kg (Mus musculus [8]) [%] | inhibition in vivo at 200 mg/kg (Mus musculus [9]) [%] | inhibition in vivo at 100 mg/kg (Mus musculus [10]) [%] | Activity (Mus musculus [11]) | inhibition in vivo at 100 mg/kg (Mus musculus [12]) [%] | inhibition in vivo at 100 mg/kg (Mus musculus [13]) [%] | inhibition in vivo at 50 mg/kg (Mus musculus [14]) [%] | inhibition in vivo at 200 mg/kg (Mus musculus [15]) [%] | inhibition in vivo at 200 mg/kg (Mus musculus [16]) [%] |
| --- | --- | --- | --- | --- | --- | --- | --- | --- | --- | --- | --- | --- | --- | --- | --- | --- |
| CC(=O)Oc1ccccc1C(=O)O [ASPIRIN] | 54.4 | 118.2 |  |  |  |  |  |  |  |  |  |  |  |  |  |  |
| COc1cc(CCc2nnc3n2N=C(c2ccccc2)CS3)cc(OC)c1OC | 27.5 | 100.3 | 31.7 | 29.2 | 17.1 | 32.4 | Non-toxic | 38.5 | 46.4 |  |  |  |  |  |  |  |
| COc1cc(Cc2nnc3n2N=C(c2ccccc2)CS3)cc(OC)c1OC | 58.4 | 92.2 | 24 | 33.3 | 53 | 32.4 | Non-toxic | 34.9 | 32.2 | 23.6 | Non-toxic |  |  |  |  |  |
| COc1ccc(CCc2nnc3n2N=C(c2ccccc2)CS3)cc1 | 44.2 | 110.8 |  | 37.5 | 42.8 | 6.4 | Non-toxic |  | 50 |  |  |  |  |  |  |  |
| COc1ccc(CCc2nnc3n2N=C(c2ccc(F)cc2)CS3)cc1 | 37 | 103.5 | 26 | 27.1 | 29.2 | 25 | Non-toxic | 33.7 | 34 |  |  |  |  |  |  |  |
| COc1cc(Cc2nnc3n2N=C(c2ccc(F)cc2)CS3)cc(OC)c1OC | 52.2 | 107.6 |  | 25 | 35 | 22.1 | Non-toxic | 26.8 | 24.9 |  |  |  |  |  |  |  |
| COc1cc(CCc2nnc3n2N=C(c2ccc(F)cc2)CS3)cc(OC)c1OC | 56.1 | 105.1 | 40.7 | 23 | 43.1 | 35.2 | Non-toxic |  | 46.4 | 57.9 |  | 21.4 | 38.9 | 34.5 |  |  |
| COc1cc(Cc2nnc3n2N=C(c2ccc(Cl)cc2)CS3)cc(OC)c1OC | 23.4 | 101.1 |  | 25 | 32.6 | 13.5 | Non-toxic |  | 41 |  |  |  |  |  |  |  |
| COc1cc(CCc2n[nH]c(=S)n2N)cc(OC)c1OC | 54.2 | 104.3 |  | 41.7 | 52.4 | 23.1 | Non-toxic |  |  |  |  |  |  |  | 39.3 | 20.4 |
